From paper PMC9059958 (RSC Advances, 2019)
In brackets after ≈: the same amount, converted by molar mass. Each block holds one molecule with its values, some of them ahead of it.

Columns and labels:
tet^R E. coli [1] = assay: Combination; format: cell-based, Escherichia coli; conditions: for Fold enhancement: tetracycline, amphiphile 20 μM, Tet^R E. coli
[2] = system: HEK-293, HeLa and Cos-7 cells; assay: Mammalian cell cytotoxicity; format: cell-based; conditions: 1/2 MIC; 24 hours; XTT
In short: (§1)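 HEK-293, HeLa and Cos-7 cells kept in DMEM with 10% FBS and 1% penicillin–streptomycin. Seeded at 3 × 10^4 cells per well and grown 24 h to 80–90% confluence. […] XTT assay: absorbance at 450 nm, 690 nm background. Percent survival versus untreated cells, three replicates, mean ± SD.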

human hepatocytes = assay: Human hepatocyte cell viability; format: cell-based; conditions: 72 h, read-out: EC50 against human hepatocytes
In short: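 Human hepatocytes treated with 1–100 μM test compound, or CCCP as control, for 72 h. Survival then determined.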

NorA efflux pump = target: T1, NorA efflux pump (Staphylococcus aureus, UniProt P0A0J7); assay: Efflux pump inhibition; format: cell-based; conditions: read-out: inhibition of NorA activity, lower than for 3 or 4
T1 sequence (P0A0J7 1-388): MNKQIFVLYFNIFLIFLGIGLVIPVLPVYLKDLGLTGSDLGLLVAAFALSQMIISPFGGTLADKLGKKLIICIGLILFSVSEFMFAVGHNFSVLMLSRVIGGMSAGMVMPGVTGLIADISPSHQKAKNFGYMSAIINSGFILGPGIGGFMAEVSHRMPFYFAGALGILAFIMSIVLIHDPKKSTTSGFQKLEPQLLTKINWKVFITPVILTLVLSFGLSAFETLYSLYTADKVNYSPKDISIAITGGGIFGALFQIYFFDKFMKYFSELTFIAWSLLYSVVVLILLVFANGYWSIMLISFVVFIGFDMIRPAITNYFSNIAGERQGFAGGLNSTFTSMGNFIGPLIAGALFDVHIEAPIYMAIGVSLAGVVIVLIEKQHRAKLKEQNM
In short: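 S. aureus 1199B knocked back to OD600 0.550, then loaded with ethidium bromide (10 μg mL−1) plus 100 μM CCCP in MHII at OD600 1.000 for 20 min at room temperature. Spun, held on ice, warmed 5 min, adjusted to OD600 0.800. Added to wells containing test compound, CCCP or reserpine. Fluorescence read at ex 530/em 600 nm every minute for 20 min. Three runs, SD.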

E. faecalis (VanA) = assay: MIC screening; format: cell-based, Enterococcus faecalis
In short: (§2)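 Broth microdilution. Overnight cultures knocked back to OD600 0.100 and grown at 37 °C to OD600 0.500. Final inoculum 4 × 10^5 CFU mL−1 in cation-adjusted MHII; S. pneumoniae in CA-MHB with 5% LHB; tetR E. coli in LB with 100 μg mL−1 ampicillin. Final DMSO 0.5% v/v. Incubated 18–20 h at 37 °C, then OD600 read. MIC is ≥90% inhibition versus untreated cells. Triplicate wells, repeated on two further plates.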

E. faecalis (control) = assay: MIC screening; format: cell-based, Enterococcus faecalis
In short: as §2

P. aeruginosa (R:Mero) = assay: MIC screening; format: cell-based; conditions: Pseudomonas aeruginosa
In short: as §2

E. coli (WT) = assay: MIC screening; format: cell-based; conditions: Escherichia coli
In short: as §2

E. coli (Tol-) = assay: MIC screening; format: cell-based; conditions: Escherichia coli
In short: as §2

E. aerogenes (R:Cep) = assay: MIC screening; format: cell-based, Enterobacter aerogenes; conditions: Klebsiella aerogenes
In short: as §2

S. aureus 1199B [3] = assay: MIC against NorA expressing S. aureus 1199B; format: cell-based; conditions: Staphylococcus aureus
In short: as §2

tet^R E. coli [4] = assay: MIC against efflux pump expressing tet^R E. coli; format: cell-based; conditions: Escherichia coli
In short: as §2

[5] = Solubility in combination assay; conditions: combination assay medium
S. pneumoniae (control) = assay: MIC screening; format: cell-based; conditions: Streptococcus pneumoniae
In short: as §2

MRSA (USA 300) = assay: MIC screening; format: cell-based; conditions: Staphylococcus aureus, MRSA|USA300
In short: as §2

MRSA = assay: MIC against MRSA as stated in text; format: cell-based; conditions: Staphylococcus aureus
In short: as §2

S. aureus (control) = assay: MIC screening; format: cell-based; conditions: Staphylococcus aureus
In short: as §2

MRSA (USA100) = assay: MIC screening; format: cell-based; conditions: Staphylococcus aureus
In short: as §2

MRSA (control) = assay: MIC screening; format: cell-based; conditions: Staphylococcus aureus
In short: as §2

tet^R E. coli [6] = assay: Resistance development by sequential culturing; format: cell-based, Escherichia coli; conditions: 15 days
In short: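 Serial passage of tetR E. coli in LB over 15 days, with minocycline as comparator. […] Each day, cells from the second-highest concentration that allowed growth were diluted 1:100 into fresh media at 0.25–4× MIC. Cultures growing above the MIC were passaged on antibiotic-free LB agar and the MIC was redetermined. Mean of three trials.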

tet^R E. coli [7] = assay: Membrane permeability using propidium iodide and FDA; format: cell-based, Escherichia coli
In short: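 tetR E. coli grown overnight with 100 μg mL−1 ampicillin (37 °C, 200 RPM) and knocked back to OD600 0.550. Treated 30 min at half-MIC; Triton X-100 and DMSO controls; DMSO 0.5%. Washed (3000 × g, 5 min) into PBS, then stained with propidium iodide (30 μM) and fluorescein diacetate (60 μM) for 30 min at 37 °C. Washed again and imaged by confocal microscopy.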

S. aureus 1199B [8] = assay: Membrane permeability using propidium iodide; format: cell-based, Staphylococcus aureus; conditions: 0.1% (1.6 mM)
Cos-7 cells = assay: Mammalian cell cytotoxicity; format: cell-based, simian; conditions: 1/2 MIC; 24 hours; XTT
In short: as §1

HEK-293 cells = assay: Mammalian cell cytotoxicity; format: cell-based, human; conditions: 1/2 MIC (4: 1 μM; colistin 0.125 μM); 24 hours; XTT
tet^R E. coli [9] = assay: Potassium transport; format: cell-based, Escherichia coli; conditions: 30 μM
In short: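 tetR E. coli pelleted at 2000 × g, resuspended in PBS and adjusted to OD 1.300. Stirred suspension monitored with a K+-selective electrode. Multiple test compound concentrations; mV recorded every 30 s for 15 min. [K+] calculated from a calibration curve. Total potassium pool from cells heated at 100 °C for 30 min, set as 100%. Three trials, SD.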

[10] = amphiphile at 1/2 MIC, tet^R E. coli

Molecule: N#CC(C#N)=NNc1cccc(Cl)c1 [CCCP, carbonyl cyanide 3-chlorophenylhydrazone]
FIC index with tetracycline (tet^R E. coli [1]; [10]): 0.75
increase (recovery) in activity of tetracycline (tet^R E. coli [1]; [10]): 4 fold
cytotoxicity [2]: cytotoxic
EC50 (human hepatocytes): 5 µM
inhibition at 4 µM (NorA efflux pump): ~30%

Molecule: CCCCCCCCCC(=O)N[C@@H](Cc1c[nH]c2ccccc12)C(=O)N[C@H](CC(N)=O)C(=O)N[C@@H](CC(=O)O)C(=O)N[C@@H]1C(=O)NCC(=O)N[C@@H](CCCN)C(=O)N[C@@H](CC(=O)O)C(=O)N[C@H](C)C(=O)N[C@@H](CC(=O)O)C(=O)NCC(=O)N[C@H](CO)C(=O)N[C@@H]([C@H](C)CC(=O)O)C(=O)N[C@@H](CC(=O)c2ccccc2N)C(=O)O[C@@H]1C [Daptomycin, daptomycin]
MIC (E. faecalis (VanA)): 2.5 µM (≈ 4.05 µg/mL)
MIC (E. faecalis (control)): 2.5 µM (≈ 4.05 µg/mL)

MIC (P. aeruginosa (R:Mero)): > 166 µM
MIC (E. coli (WT)): < 0.33 µM
MIC (E. coli (Tol-)): < 0.33 µM
MIC (E. aerogenes (R:Cep)): < 0.33 µM
Molecule: C[C@@H](O)[C@H]1C(=O)N2C(C(=O)O)=C(S[C@@H]3CN[C@H](C(=O)N(C)C)C3)[C@H](C)[C@H]12 [Meropenem, meropenem]

Molecule: CCn1cc(C(=O)O)c(=O)c2cc(F)c(N3CCNCC3)cc21 [Norfloxacin, norfloxacin]
MIC (S. aureus 1199B [3]): 64 µM (≈ 20.4 µg/mL)

Molecule: COC(=O)[C@H]1[C@H]2C[C@@H]3c4[nH]c5cc(OC)ccc5c4CCN3C[C@H]2C[C@@H](OC(=O)c2cc(OC)c(OC)c(OC)c2)[C@@H]1OC [Reserpine, reserpine]
inhibition at 4 µM (NorA efflux pump): ~30%

MIC (tet^R E. coli [4]): 900 ± 50 µM (≈ 400 µg/mL)
Molecule: CN(C)[C@@H]1C(O)=C(C(N)=O)C(=O)[C@@]2(O)C(O)=C3C(=O)c4c(O)cccc4[C@@](C)(O)[C@H]3C[C@@H]12 [Tetracycline, tetracycline]

Molecule: CC(C)[C@@H]1NC(=O)[C@H](C)OC(=O)[C@@H](C(C)C)NC(=O)[C@@H](C(C)C)OC(=O)[C@H](C(C)C)NC(=O)[C@H](C)OC(=O)[C@@H](C(C)C)NC(=O)[C@@H](C(C)C)OC(=O)[C@H](C(C)C)NC(=O)[C@H](C)OC(=O)[C@@H](C(C)C)NC(=O)[C@@H](C(C)C)OC1=O [Valinomycin, valinomycin]
Fold enhancement (tet^R E. coli [1]): 2 fold
solubility [5]: insoluble at >20 μM

MIC (S. pneumoniae (control)): < 0.1 µM
MIC (MRSA (USA 300)): 1 µM (≈ 1.45 µg/mL)
MIC (MRSA): 1 to 2 µM (≈ 1.45 to 2.9 µg/mL)
MIC (S. aureus (control)): 0.5 µM (≈ 0.725 µg/mL)
MIC (MRSA (USA100)): 1 µM (≈ 1.45 µg/mL)
MIC (MRSA (control)): 1 µM (≈ 1.45 µg/mL)
Molecule: CN[C@H](CC(C)C)C(=O)N[C@H]1C(=O)N[C@@H](CC(N)=O)C(=O)N[C@H]2C(=O)N[C@H]3C(=O)N[C@H](C(=O)N[C@H](C(=O)O)c4cc(O)cc(O)c4-c4cc3ccc4O)[C@H](O)c3ccc(c(Cl)c3)Oc3cc2cc(c3O[C@@H]2O[C@H](CO)[C@@H](O)[C@H](O)[C@H]2O[C@H]2C[C@](C)(N)[C@H](O)[C@H](C)O2)Oc2ccc(cc2Cl)[C@H]1O [Vancomycin, vancomycin]

Molecule: CN(C)c1ccc(O)c2c1C[C@H]1C[C@H]3[C@H](N(C)C)C(O)=C(C(N)=O)C(=O)[C@@]3(O)C(O)=C1C2=O [minocycline]
resistance development, increase in MIC (tet^R E. coli [6]): 40 fold

Molecule: Triton X-100
Fold enhancement (tet^R E. coli [1]): 2 fold
membrane permeability (propidium iodide) (tet^R E. coli [7]; 0.1% (1.6 mM)): increases membrane permeability
membrane permeability (propidium iodide) (S. aureus 1199B [8]): increases membrane permeability

Molecule: colistin
concentration that increases membrane permeability (propidium iodide) (tet^R E. coli [7]): ≥ 2000 nM
survival of Cos-7 (Cos-7 cells): non-cytotoxic
survival of HEK-293 (HEK-293 cells): about 60%

Molecule: gramicidin-D
Fold enhancement (tet^R E. coli [1]): 1 fold
solubility [5]: insoluble at >20 μM
K+ release, percent of total potassium pool (tet^R E. coli [9]): 50–60%
